From ChEMBL document CHEMBL3784932, “Design, synthesis and docking studies of novel dipeptidyl boronic acid proteasome inhibitors constructed from αα- and αβ-amino acids” (Bioorg Med Chem Lett, 2016)

Key:
[1] = Cytotoxicity against human U266 cells after 72 hrs by MTS assay; assay type: functional, cell-based; conditions: U-266, 72 h
How it was run: (§1)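 Cellular IC50 from a ten-concentration series, each concentration tested in triplicate.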

[2] = Cytotoxicity against human ARH77 cells after 72 hrs by MTS assay; assay type: functional, cell-based; conditions: ARH-77, 72 h; how it was run: as §1
[3] = biological target: T1, Proteasome Macropain subunit MB1 (Homo sapiens, UniProt P28074); experiment: Inhibition of chymotrypsin like activity of human erythrocyte-derived 20S proteasome preincubated for 10 mins using Suc-LLVY-AMC as substrate after 60 mins by fluorescence assay
T1 sequence (P28074 whole entry): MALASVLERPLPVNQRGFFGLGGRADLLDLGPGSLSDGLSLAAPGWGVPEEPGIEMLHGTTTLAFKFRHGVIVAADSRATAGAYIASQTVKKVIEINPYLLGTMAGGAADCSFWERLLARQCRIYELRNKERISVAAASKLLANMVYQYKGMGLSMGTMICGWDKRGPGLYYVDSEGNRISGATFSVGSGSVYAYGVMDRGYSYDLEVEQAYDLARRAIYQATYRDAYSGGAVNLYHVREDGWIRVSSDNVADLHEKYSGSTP
How it was run: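 Enzymatic IC50 from eight inhibitor concentrations, each point assayed in duplicate; β5 (chymotrypsin-like) subunit of human proteasome.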

[4] = Cytotoxicity against human RPMI8226 cells after 72 hrs by MTS assay; assay type: functional, cell-based; conditions: RPMI-8226, 72 h; how it was run: as §1

| IC50 ([3]; read-out: IC50) | IC50 [3] | Structure (SMILES) | IC50 [1] | IC50 [2] | IC50 [4] |
| --- | --- | --- | --- | --- | --- |
| 4.82 nM |  | CC(C)C[C@H](NC(=O)[C@H](Cc1ccccc1)NC(=O)C1CCCC1)B(O)O | 2.48 nM | 3.87 nM |  |
|  |  | CC(C)C[C@H](NC(=O)[C@H](Cc1ccccc1)NC(=O)c1cnccn1)B(O)O [BORTEZOMIB] | 5.73 nM | 6.07 nM |  |
|  | Not Active | O=C(N[C@@H](Cc1ccccc1)C(=O)N[C@@H](CCc1ccccc1)CB(O)O)c1ccccc1 |  |  |  |
|  | Not Active | CC(C)C[C@@H](CB(O)O)NC(=O)[C@H](Cc1ccccc1)NC(=O)c1ccccc1 |  |  |  |
| 1.2 nM |  | CC(C)C[C@H](NC(=O)[C@H](Cc1ccccc1)NC(=O)[C@H]1CCCc2ccccc21)B(O)O |  |  |  |
| 4.69 nM |  | CC(C)C[C@H](NC(=O)[C@H](Cc1ccccc1)NC(=O)CC(C)(C)C)B(O)O | 8.01 nM | 8.31 nM |  |
|  | Not Active | O=C(N[C@@H](Cc1ccccc1)C(=O)N[C@H](CB(O)O)c1ccccc1)c1cnccn1 |  |  |  |
| 1.6 nM |  | CC(C)C[C@H](NC(=O)[C@H](Cc1ccccc1)NC(=O)c1cccc2c1CCCC2)B(O)O |  |  |  |
|  | Not Active | O=C(N[C@@H](Cc1ccccc1)C(=O)N[C@H](CB(O)O)c1ccccc1)c1ccccc1 |  |  |  |
|  | Not Active | O=C(N[C@@H](Cc1ccccc1)C(=O)N[C@@H](CCc1ccccc1)CB(O)O)c1cnccn1 |  |  |  |
| 6.94 nM |  | CCCC(=O)N[C@@H](Cc1ccccc1)C(=O)N[C@@H](CC(C)C)B(O)O | 8.51 nM | 7.87 nM | 5.61 nM |
| 1.02 nM |  | CC(C)C[C@@H](NC(=O)CC(NC(=O)[C@H]1CCCc2ccccc21)c1cccc(F)c1)B(O)O (some centres undefined) |  |  |  |
|  | Not Active | CC(C)C[C@@H](CB(O)O)NC(=O)[C@H](Cc1ccccc1)NC(=O)c1cnccn1 |  |  |  |
| 8.47 nM |  | COCCC(=O)N[C@@H](Cc1ccccc1)C(=O)N[C@@H](CC(C)C)B(O)O | 11.5 nM | 9.03 nM | 7.32 nM |
| 6.31 nM |  | COCC(=O)N[C@@H](Cc1ccccc1)C(=O)N[C@@H](CC(C)C)B(O)O | 6.04 nM | 5.72 nM | 4.56 nM |
